Test results: ChEMBL document CHEMBL3272089, “Synthesis and antitumor activity of dihydro-5-azacytidine, a hydrolytically stable analogue of 5-azacytidine” (J Med Chem, 1977)

Columns and labels:
[1] = system: L1210; assay: Antitumor activity against mouse L1210 cells allografted in ip dosed mouse assessed as increase in life span at optimal dose administered every 6 hrs on day 1, 5 and 9 post tumor implantation relative to control; assay type: functional
Procedure, shortened: (§1)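 L1210 leukemia cells implanted ip in mice. Drug given ip in 0.9% saline: day 1 only (QD1); days 1, 5, 9 (Q4D); every 6 h on days 1, 5, 9 (Q4D(Q6H)); or days 1-9 (QD1-9). Dose-response run in twofold steps, dose in mg/kg per injection. % ILS versus untreated controls at the optimal dose. Toxicity taken as test minus control body-weight change on day 5.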

[2] = system: L1210; assay: Antitumor activity against mouse L1210 cells allografted in ip dosed mouse assessed as increase in life span at optimal dose administered qd from day 1 to day 9 post tumor implantation relative to control; assay type: functional; procedure, shortened: as §1
[3] = system: L1210; assay: Antitumor activity against 5-azacytidine-resistant mouse L1210 cells allografted in ip dosed mouse assessed as increase in life span at optimal dose administered qd from day 1 to day 9 post tumor implantation relative to control; assay type: functional
Procedure, shortened: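 An L1210 subline resistant to 5-azacytidine (L1210/AZA) was implanted ip in mice. Drug given ip in 0.9% saline, dose-response in twofold steps, dose in mg/kg per injection. % ILS over untreated control survival at the optimal dose. Test minus control body-weight change on day 5.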

[4] = system: L1210; assay: Antitumor activity against mouse L1210 cells allografted in po dosed mouse assessed as increase in life span at optimal dose administered qd from day 1 to day 9 post tumor implantation relative to control; assay type: functional
Procedure, shortened: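 Mice bearing ip-implanted L1210 were dosed orally, nonfasting, with compound in 0.9% saline. Dose-response in twofold steps, mg/kg per dose. % ILS relative to untreated controls at the optimal dose. Weight change (test minus control) on day 5.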

[5] = system: L1210; assay: Antitumor activity against mouse L1210 cells allografted in ip dosed mouse assessed as increase in life span at optimal dose administered qd from day 1 to day 9 post intracerebral tumor implantation relative to control; assay type: functional
Procedure, shortened: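 L1210 cells implanted intracerebrally in mice. Drug given ip in 0.9% saline, dose-response in twofold dose steps (mg/kg per injection). Antitumor effect as % increase in life-span over untreated controls at the optimal dose. Test minus control body-weight change recorded on day 5.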

[6] = system: B16; assay: Antitumor activity against mouse B16 cells allografted in ip dosed mouse assessed as increase in life span at optimal dose administered qd from day 1 to day 9 post tumor implantation relative to control; assay type: functional
[7] = system: L1210; assay: Antitumor activity against mouse L1210 cells allografted in ip dosed mouse assessed as dose required for minimal activity administered qd on day 1 post tumor implantation; assay type: functional; conditions: 24 h, read-out: MED
Procedure, shortened: (§2)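 Tumour cells were implanted ip (intracerebrally for IC-L1210), with the compound given in 0.9% saline ip, or orally to nonfasting mice in PO-L1210. Dose–response series each halved the preceding dose, expressed as mg/kg per injection. Activity was read as % increase in life-span (% ILS) over untreated controls, and from this the minimum, optimal and maximum active doses were taken.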

[8] = system: L1210; assay: Antitumor activity against mouse L1210 cells allografted in ip dosed mouse assessed as dose required for minimal activity administered every 6 hrs on day 1, 5 and 9 post tumor implantation; assay type: functional; conditions: read-out: MED; procedure, shortened: as §2
[9] = system: L1210; assay: Antitumor activity against mouse L1210 cells allografted in po dosed mouse assessed as dose required for minimal activity administered qd from day 1 to day 9 post tumor implantation; assay type: functional; conditions: read-out: MED; procedure, shortened: as §2
[10] = system: L1210; assay: Antitumor activity against mouse L1210 cells allografted in ip dosed mouse assessed as dose required for minimal activity administered qd from day 1 to day 9 post intracerebral tumor implantation; assay type: functional; conditions: read-out: MED; procedure, shortened: as §2
[11] = system: Mus musculus; assay: Toxicity in ip dosed mouse allografted with mouse L1210 cells assessed as dose required for optimal activity administered qd on day 1 post tumor implantation; assay type: organism-based; conditions: in vivo; procedure, shortened: as §2
[12] = system: Mus musculus; assay: Toxicity in ip dosed mouse allografted with mouse L1210 cells assessed as dose required for optimal activity administered qd on day 1, 5 and 9 post tumor implantation; assay type: organism-based; conditions: in vivo; procedure, shortened: as §2
[13] = system: Mus musculus; assay: Toxicity in ip dosed mouse allografted with mouse L1210 cells assessed as dose required for optimal activity administered every 6 hrs on day 1, 5 and 9 post tumor implantation; assay type: organism-based; conditions: in vivo; procedure, shortened: as §2
[14] = system: Mus musculus; assay: Toxicity in ip dosed mouse allografted with mouse L1210 cells assessed as dose required for optimal activity administered qd from day 1 to day 9 post tumor implantation; assay type: organism-based; conditions: in vivo; procedure, shortened: as §2
[15] = system: Mus musculus; assay: Toxicity in po dosed mouse allografted with mouse L1210 cells assessed as dose required for optimal activity administered qd from day 1 to day 9 post tumor implantation; assay type: organism-based; conditions: in vivo; procedure, shortened: as §2
[16] = system: Mus musculus; assay: Toxicity in ip dosed mouse allografted with mouse L1210 cells assessed as dose required for optimal activity administered qd from day 1 to day 9 post intracerebral tumor implantation; assay type: organism-based; conditions: in vivo; procedure, shortened: as §2
[17] = system: Mus musculus; assay: Toxicity in ip dosed mouse allografted with mouse P388 cells assessed as dose required for optimal activity administered qd from day 1 to day 9 post tumor implantation; assay type: organism-based; conditions: in vivo; procedure, shortened: as §2
[18] = system: Mus musculus; assay: Toxicity in ip dosed mouse allografted with mouse B16 cells assessed as dose required for optimal activity administered qd from day 1 to day 9 post tumor implantation; assay type: organism-based; conditions: in vivo; procedure, shortened: as §2
[19] = system: L1210; assay: Antitumor activity against mouse L1210 cells allografted in ip dosed mouse assessed as dose required for maximal activity administered qd on day 1 post tumor implantation; assay type: functional; procedure, shortened: as §2
[20] = system: L1210; assay: Antitumor activity against mouse L1210 cells allografted in ip dosed mouse assessed as dose required for maximal activity administered qd from day 1 to day 9 post tumor implantation; assay type: functional; procedure, shortened: as §2
[21] = system: L1210; assay: Antitumor activity against mouse L1210 cells allografted in po dosed mouse assessed as dose required for maximal activity administered qd from day 1 to day 9 post tumor implantation; assay type: functional; procedure, shortened: as §2
[22] = system: B16; assay: Antitumor activity against mouse B16 cells allografted in ip dosed mouse assessed as change in body weight at optimal dose administered qd from day 1 to day 9 post tumor implantation measured on day 5 relative to control; assay type: functional
Procedure, shortened: (§3)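 Mice bearing tumour cells implanted ip (intracerebrally in the IC-L1210 system) got compound in 0.9% saline ip on the stated schedule, or orally to nonfasting animals in the PO-L1210 system. Day-1 dosing, per day, or every 6 h counted from implantation. The value is the difference in average body weight change (g) on day 5 between the optimal-dose group (T) and controls (C).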

[23] = system: L1210; assay: Antitumor activity against mouse L1210 cells allografted in ip dosed mouse assessed as change in body weight at optimal dose administered qd from day 1 to day 9 post intracerebral tumor implantation measured on day 5 relative to control; assay type: functional; procedure, shortened: as §3
[24] = system: L1210; assay: Antitumor activity against mouse L1210 cells allografted in po dosed mouse assessed as change in body weight at optimal dose administered qd from day 1 to day 9 post tumor implantation measured on day 5 relative to control; assay type: functional; procedure, shortened: as §3
[25] = system: L1210; assay: Antitumor activity against mouse L1210 cells allografted in ip dosed mouse assessed as change in body weight at optimal dose administered every 6 hrs on day 1, 5 and 9 post tumor implantation measured on day 5 relative to control; assay type: functional; procedure, shortened: as §3
[26] = system: L1210; assay: Antitumor activity against mouse L1210 cells allografted in ip dosed mouse assessed as change in body weight at optimal dose administered qd on day 1, 5 and 9 post tumor implantation measured on day 5 relative to control; assay type: functional; procedure, shortened: as §3
[27] = system: L1210; assay: Antitumor activity against mouse L1210 cells allografted in ip dosed mouse assessed as change in body weight at optimal dose administered qd on day 1 post tumor implantation measured on day 5 relative to control; assay type: functional; procedure, shortened: as §3
[28] = system: L1210; assay: Antitumor activity against mouse L1210 cells allografted in ip dosed mouse assessed as increase in life span at optimal dose administered qd on day 1, 5 and 9 post tumor implantation relative to control; assay type: functional; procedure, shortened: as §1

Structure (SMILES)	ILS [1] [%]	ILS [2] [%]	ILS [3] [%]	ILS [4] [%]	ILS [5] [%]	ILS [6] [%]	minimal effective dose [7] [mg/kg]	minimal effective dose [8] [mg/kg]	minimal effective dose [9] [mg/kg]	minimal effective dose [10] [mg/kg]	Activity [11] [mg/kg]	Activity [12] [mg/kg]	Activity [13] [mg/kg]	Activity [14] [mg/kg]	Activity [15] [mg/kg]	Activity [16] [mg/kg]	Activity [17] [mg/kg]	Activity [18] [mg/kg]	MAD [19] [mg/kg]	MAD [20] [mg/kg]	also measured
Cl.NC1=NC(=O)N([C@@H]2O[C@H](CO)[C@@H](O)[C@H]2O)CN1	68	116	0	50	46	19	300	9.4	200	25	600	600	125	100	400	100	100	100	1600	200	MAD [21]: 400 mg/kg; Activity [22]: -3.3 g; Activity [23]: -1.9 g; Activity [24]: -4.4 g; Activity [25]: -2.5 g; Activity [26]: -4.3 g; Activity [27]: -3.1 g; ILS [28]: 96%
Nc1ncn([C@@H]2O[C@H](CO)[C@@H](O)[C@H]2O)c(=O)n1 [AZACITIDINE]	126	128	0	24	28	20	12.5	1.25	1.56	0.75	50	10	5	3	12.5	0.75	3	3	100	3.13	MAD [21]: 25 mg/kg; Activity [22]: 1.5 g; Activity [23]: -0.5 g; Activity [24]: -4.1 g; Activity [25]: -1.5 g; Activity [26]: -1.5 g; Activity [27]: -3.8 g; ILS [28]: 94%
